Source: PubChem
dFosB act = activators of delta FosB homodimer, primary screen, biochemical, fluorescence polarization, TAMRA-CDK5 oligo, single point | purified delta FosB; percent of positive-control signal above neutral wells | activation, % at 25 µM | 340,000 compounds, 0.99% hits;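 active means mean activation above about 17%, with every replicate also reaching it, limit read from the data, passing the limit was not always enough; inconclusive means only one of the two conditions met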
Target sequence (P13346 whole entry, looked up): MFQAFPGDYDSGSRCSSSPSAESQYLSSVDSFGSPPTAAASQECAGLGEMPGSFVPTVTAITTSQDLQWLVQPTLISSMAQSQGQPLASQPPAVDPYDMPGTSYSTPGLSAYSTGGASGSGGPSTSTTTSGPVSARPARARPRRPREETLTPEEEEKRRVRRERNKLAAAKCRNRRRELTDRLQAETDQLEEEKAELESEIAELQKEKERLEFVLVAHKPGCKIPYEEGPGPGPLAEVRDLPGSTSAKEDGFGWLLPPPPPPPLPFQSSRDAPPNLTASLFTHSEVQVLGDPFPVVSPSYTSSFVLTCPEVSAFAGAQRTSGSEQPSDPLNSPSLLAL
VIM-2 inhibitor = VIM-2 metallo-beta-lactamase inhibitors, primary screen, biochemical, epi-absorbance readout, Pseudomonas aeruginosa enzyme; purified VIM-2, nitrocefin hydrolysis, epi-absorbance fluorescence; inhibition, % at 5.6 µM; 290,000 compounds, 0.89% hits; AID 1527, 2009;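 active means inhibition above the mean of all tested compounds plus 3 SD, cutoff set per screening run, cut at about 7.5% in these data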;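 further: red hydrolysis product quenches plate fluorescence so inhibitors raise well fluorescence; 0% = enzyme with DMSO and 100% = DMSO without enzyme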
HTR2A ag = mouse Htr2a agonists via beta-arrestin recruitment, primary screen, cell-based, luminescence; 5-hydroxytryptamine receptor 2A (Mus musculus), P35363; CHO-K1 mHTR2A beta-arrestin complementation; percent of 30 µM serotonin response; activation, % at 7.6 µM; 360,000 compounds, 0.66% hits;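 active means activation above a run cutoff, the mean activation of all tested compounds plus 3 SD, cut at about 14% in these data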;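 further: 0% = plate median of compound wells and 100% = 30 µM serotonin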
IMP-1 inh = IMP-1 metallo-beta-lactamase inhibitors, primary screen, biochemical, epi-absorbance readout, Pseudomonas aeruginosa enzyme; purified IMP-1, nitrocefin hydrolysis, epi-absorbance fluorescence; inhibition, % at 5.6 µM; 290,000 compounds, 0.45% hits; AID 1556, 2009;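 active means inhibition above the mean plus 3 SD of all compounds in the same screening run, cut at about 4.5% in these data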;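 further: 0% = IMP-1 with DMSO and 100% = DMSO wells lacking enzyme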
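System: purified IMP-1 / Input: IMP-1 dispensed at 0.2 nM / Medium: 50 mM HEPES pH 7.1, 50 µM ZnSO4, 0.05% Brij 35 / Timing: 15 min enzyme–compound preincubation, then 25 min nitrocefin reaction, 25 °C / Technique: plate fluorescence quenching by hydrolysis product, ex 480/em 530 nm / Repeats: singlicate testing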
Numbers without * were called inactive; ? = inconclusive; . = not tested or not shown; ! = not active in a repeat. Compounds with a hit are over-represented: about 2.5% of the library has one in this group of screens.

SMILES	dFosB act	VIM-2 inhibitor	HTR2A ag	IMP-1 inh
N#Cc1ccc(CN2CCN(C(=O)CCNS(=O)(=O)c3ccc(F)c(Cl)c3)CC2)cc1	-2	.	49*	.
Cc1n[nH]c(C)c1Sc1ccccc1N=Cc1cc(Cl)cc([N+](=O)[O-])c1O	51*	-7	8	0
COc1cc(CCN2C(=O)c3cccc4cccc(c34)C2=O)c(S(=O)(=O)NCCO)cc1OC	12	3	5	-2
Cn1c2ccccc2c2nnc(SCC(=O)Nc3cccc(C(=O)O)c3)nc21	-8	5	-2	-2
CCCCOc1ccc(C(=O)Nc2ccc(N3CCN(C)CC3)cc2)cc1	-4	0	-6	-5
CC(=O)c1ccc(OCC(O)COc2ccc(C(C)=O)cc2)cc1	0	-3	0	-3
Oc1ccc2ccccc2c1/C=N/Nc1nnc(-c2ncc[nH]2)c2ccccc12	11	-4	-2	36*
Cc1cc(C)c2c(c1)/C(=N/NC(=S)Nc1ccc(F)cc1)CCC2	31*	-4	2	-4
Cc1cc(=O)n2c3ccccc3n(C)c2n1	-2	10*	6	0
O=c1[nH]c(-c2ccccc2)nnc1-c1ccccc1	-7	-3	3	-2
CC(C)n1c(=O)c2ccccc2n1CC(=O)N1CCOCC1	.	.	1	.
O=C(C[n+]1cc(-c2ccc(F)cc2)n2c1CCC2)Nc1nc(-c2ccc(F)cc2)cs1	?	-2	-1	-3
O=C(CN(Cc1ccco1)Cc1ccco1)Nc1cc(S(=O)(=O)N2CCCCC2)ccc1Cl	-7	.	-10	.
CCc1nc(NCCCN2CCOCC2)c2oc3ccccc3c2n1	-21	11*	5	-3
CCCNC(=O)C1(C)CCCN(C(=O)/C=C/c2ccccc2)C1 (stereo not drawn)	.	.	-2	.
O=C(CCNS(=O)(=O)c1ccc(OC(F)(F)F)cc1)NC1CC1	12	.	0	.
CC1(C(=O)NCc2ccccc2)CSCC(=O)N1CCOc1ccccc1 (stereo not drawn)	.	.	2	.
COc1ccccc1N1CCN(C(=O)C(C)CS(=O)(=O)c2ccc3c(c2)NC(=O)CS3)CC1 (stereo not drawn)	-1	-3	0	11*
COc1ccc(NC(=O)N(C)C[C@@H]2Oc3cc(C#CCN(C)C)ccc3S(=O)(=O)N([C@H](C)CO)C[C@H]2C)cc1	.	.	0	.
CCOc1ccc(C(=O)COC(=O)Cc2n[nH]c(=O)c3ccccc23)cc1	-3	.	12	.
CC1=C(C(=O)Nc2ccccc2)C(c2ccc(C)cc2)N=C(Nc2nc3ccccc3o2)N1 (stereo not drawn)	42*	-3	-6	-2
O=C(NC1CCCCC1)C1c2ccccc2OCC(=O)N1Cc1ccccc1 (stereo not drawn)	.	.	-3	.
O=C(c1ccc(Cl)cc1)c1c[nH]c(C(=O)NNc2ccccc2)c1	7	-2	-3	-1
CCc1cccc(C)c1NC(=O)CN(C)C1=NS(=O)(=O)c2ccccc21	3	.	2	.
CN(c1ccccc1)S(=O)(=O)c1ccc(NC(=S)NC(=O)c2ccccc2)cc1	1	-6	2	-6
SMILES	dFosB act	VIM-2 inhibitor	HTR2A ag	IMP-1 inh
Cc1oc2c(cc(NS(=O)(=O)c3ccc(F)cc3)c3ccccc32)c1C(=O)O	-7	-3	5	5.8*
Cc1noc(NS(=O)(=O)c2ccc(NS(=O)(=O)c3ccc(C(C)(C)C)cc3)cc2)c1C	.	.	2	.
CC(=O)Oc1ccc(C(=O)Nc2ccc(C3(C#N)CCCC3)cc2)cc1	-7	0	-4	12*
C=CCC1c2cccc(C(=O)O)c2C(=O)N1c1cccc(C)c1 (stereo not drawn)	0	11*	-1	-6
CCCNC(=O)c1ccc(-c2nn(C)c(=O)c3ccccc23)cc1	-14	3	-3	-2
COc1cccc(NC(=O)c2cc(=O)c3ccccc3o2)c1	6	0	-1	0
COc1cc(Cl)ccc1OCc1cc(C(=O)N2C[C@]3(C)C[C@H]2CC(C)(C)C3)no1	-14	-3	-5	-1
c1coc(CN(Cc2ccco2)c2ncnc3c2oc2ccccc23)c1	-11	0	1	4.7*
CCC(CO)[n+]1c(C)cc(/C=C2\Sc3ccccc3N2Cc2ccccc2)cc1C (stereo not drawn)	24*	-1	-3	9.9*
OCCN=Cc1c(O)[nH]c2ccccc12	-2	-3	2	-3
COC(=O)c1c(-c2cccs2)csc1NC(=O)c1cccnc1	10	11*	6	-3
O=C(OCCn1c(=S)sc2ccccc21)c1ccccc1	-6	.	-5	.
O=C(/C=C/c1ccco1)NC(=S)Nc1cccc(C(=O)O)c1	-4	-4	-4	8.9*
O=C(Nc1c(C(=O)N2CCOCC2)cnn1-c1ccccc1)c1ccc(F)cc1	-4	-1	15*	0
Cc1ccc(NC(=O)CCCn2nc(C)c3c(C)n(-c4ccccc4)nc3c2=O)cc1C	-2	-2	0	-1
Cc1nc(NC2=NCN(CCCN3CCOCC3)CN2)nc2c(C)cccc12	32*	8.7*	-2	-1
COC(=O)[C@]1(C)N[C@H](CN(C)C(=O)COc2ccccc2)[C@@H]2C(=O)N(C)C(=O)[C@@H]21	-7	.	5	.
CN(C)c1ccc(/C=C(\NC(=O)c2ccccc2)C(=O)NCCCn2ccnc2)cc1	-10	-2	-3	5.4*
C[C@H]1CN([C@@H](C)CO)C(=O)CCCn2nncc2CO[C@@H]1CN(C)Cc1ccccc1C(F)(F)F	.	.	10	.
FC(F)(F)c1ccccc1-n1c(-c2ccco2)n[nH]c1=S	-5	9.9*	5	-1
CC(C)N1C(=O)CC(Nc2cccc3cccc(N)c23)C1=O (stereo not drawn)	-14	-2	7	12*
CCNc1c(NCC)c(=O)c1=O	3	-2	0	-3
CCN(c1ccccc1)S(=O)(=O)c1ccc(OC)c(NC(=O)CCc2nc3ccccc3c(=O)[nH]2)c1	-12	.	-6	.
O=C1CSC(=Nc2ccc(Cl)cc2)N1Cc1cccnc1	0	-3	-1	-2
C[C@H](CO)N1C[C@H](C)[C@H](CN(C)C(=O)Nc2ccc(C(F)(F)F)cc2)OCc2cnnn2CCCC1=O	.	.	5	.
SMILES	dFosB act	VIM-2 inhibitor	HTR2A ag	IMP-1 inh
Cc1ccc(-c2nn(C)c(=O)c3ccccc23)cc1CN1CCCCC1	-10	9.2*	1	-4
C[n+]1ccccc1/C=C/c1cc(Br)ccc1O	-7	-1	-8	16*
CCO[C@@H]1OC(C(=O)N2CCOCC2)=C[C@H](c2ccc(Br)cc2)[C@H]1CCCO	-3	-2	18*	-1
Cc1c2ccncc2cc2c1[nH]c1ccccc12	78*	.	0	.
CC1(C)CC(=O)c2cnc(NCC3CCCO3)nc2C1 (stereo not drawn)	5	-1	2	6.0*
Cc1cc2occ(CC(=O)Nc3nnc(C4CC4)s3)c2cc1C	3	-2	2	20*
C=CCNc1nc(N2CCCCC2)c(C#N)c2c1CN(Cc1ccccc1)CC2	-6	-1	39*	-2
